Measured values of several laboratories.
Each line is one published result; the experiments were not run side by side.
MST1R: Macrophage-stimulating protein receptor (MST1R, Homo sapiens, UniProt Q04912)
PDE3A: cGMP-inhibited 3',5'-cyclic phosphodiesterase 3A (PDE3A, Homo sapiens, UniProt Q14432)
MAPK14: Mitogen-activated protein kinase 14 (MAPK14, Homo sapiens, UniProt Q16539)

CC(C)(C)n1nc(-c2ccc3nc(OC4CC4)ccc3c2)c(C(N)=O)c1N  IC50 (Death-associated protein kinase 3 (DAPK3, Homo sapiens, UniProt O43293); cell-free assay): > 10000 nM
CCCC[C@H](NC(=O)[C@H](C)c1c(C)[nH]c2ccc(O)cc12)c1ncc(-c2cc3ccccc3nc2OC)[nH]1  IC50 (Prostaglandin E2 receptor EP3 subtype (PTGER3, Homo sapiens, UniProt P43115); enzyme activity): 8650 nM
CC(Cc1ccc(O)c(O)c1)C(C)Cc1ccc(O)c(O)c1 (centres unmarked)  IC50 (Leucine-rich repeat serine/threonine-protein kinase 2 (LRRK2, Homo sapiens, UniProt Q5S007); enzyme activity, inhibitor, radiometric): 456 nM
CCOCc1nc(O)c(-c2nnc(Cc3ccc(Cl)cn3)o2)c(O)c1-c1c(OC)cccc1OC  IC50 (Alpha-2C adrenergic receptor (ADRA2C, Homo sapiens, UniProt P18825); ligand displacement, radioligand): > 30000 nM
COc1ccc2c(Oc3ccc4c(C(=O)Nc5ccccc5N)cccc4c3)ccnc2c1  IC50 (MST1R; enzyme activity, inhibitor): > 500 nM
CN1CCN(c2ccc(Nc3ncc4cc(C#N)c(=O)n(C5CCCC5)c4n3)cc2)CC1  IC50 (Mitogen-activated protein kinase kinase kinase kinase 4 (MAP4K4, Homo sapiens, UniProt O95819); enzyme activity, inhibitor): 245 nM
CSc1ccc(/C=C2/C(C)=C(CC(=O)O)c3cc(F)ccc32)cc1  IC50 (PDE3A; enzyme activity, inhibitor): > 100000 nM
COc1ccc(C2=NN(C3CCCCCC3)C(=O)[C@@H]3CC=CC[C@H]23)cc1-c1ccc(C(N)=O)cc1 (relative stereo)  IC50 (PDE3A; enzyme activity, inhibitor): 7940 nM
Cc1cc(C)nc(NC(=S)N2CCN(c3ccncc3)CC2)c1  IC50 (MAPK14; enzyme activity, inhibitor, ADP detection): 100 nM
CC/C(=N\NC(=O)C(C)Nc1ccccc1)c1ccc(O)c(C)c1O (centres unmarked)  IC50 (cAMP-dependent protein kinase catalytic subunit beta (PRKACB, Homo sapiens, UniProt P22694); enzyme activity, inhibitor): 24.9 nM
CCCCCCOC(=O)c1ccccc1C(=O)c1ccc(N(CC)CC)cc1O  IC50 (Estrogen receptor (ESR1, Homo sapiens, UniProt P03372); reporter gene, antagonist): 4760 nM
N#C/C(=C\c1ccc(O)c(O)c1)C(=O)OC/C=C/c1ccccc1  IC50 (Leucine-rich repeat serine/threonine-protein kinase 2 (LRRK2, Homo sapiens, UniProt Q5S007, G2019S); enzyme activity, inhibitor, radiometric): 231 nM
COc1cc2c(cc1OC)-c1c/c(=N\c3c(C)cc(C)cc3C)n(C)c(=O)n1CC2  IC50 (PDE3A; enzyme activity, inhibitor, FP): 0.067 nM
CNc1nc(C)nc(N[C@H]2CCC[C@@H](C(=O)NCc3ccc(C#N)cc3C(F)(F)F)C2)n1  IC50 (Bifunctional epoxide hydrolase 2 (Ephx2, Rattus norvegicus, UniProt P80299); enzyme activity, inhibitor): 2.9 nM
C[C@@H]1Cc2ccccc2N1C(=O)NCCCCN(C)[C@@H]1Cc2cccc3[nH]c(=O)n(c23)C1  IC50 (5-hydroxytryptamine receptor 1A (HTR1A, Homo sapiens, UniProt P08908); ligand displacement, radioligand): 35.8 nM
Cc1ccc(NC(=O)c2cccc(N(C)C)c2)cc1NC(=O)c1ccc(O)cc1  IC50 (MAPK14; enzyme activity, inhibitor, ADP detection): 300 nM
CNC(=O)c1cc2c(Oc3ccc(NC(=O)C4(C(=O)Nc5ccc(F)cc5)CC4)cc3)ccnc2cc1OC  IC50 (MST1R; enzyme activity, inhibitor, radiometric): 43 nM
CC(C)(C)n1nc(-c2cnc3cc(OC4CC4)ccc3c2)c(C(N)=O)c1N  IC50 (MAPK14; cell-free assay): > 10000 nM
CC(C)C[C@H](NC(=O)[C@H]1O[C@@H]1C(=O)O)C(=O)NCCCCN=C(N)N  IC50 (Dipeptidyl peptidase 1 (CTSC, Homo sapiens, UniProt P53634); enzyme activity, inhibitor): 735 nM
Cc1cnc(-c2ccc(-c3ccc(NC(=O)Nc4c(F)cc(F)cc4F)cc3F)c3c2C(=O)NC3)[nH]1  IC50 (Serine/threonine-protein kinase PLK4 (PLK4, Homo sapiens, UniProt O00444); enzyme activity, inhibitor): 4.8 nM
